Many of the other results were omitted from the sample, so hits are more common in it than they were.
Fh CTSL1 inh: Fasciola hepatica cathepsin L1 inhibitors, primary screen, counter-screen for PFM18AAP inhibitor project, biochemical, QFRET, fluorogenic peptide substrate. AID 1906, 2009. hit rate 0.49% among 300,000. recombinant F. hepatica cathepsin L1, Z-Leu-Arg-MCA fluorescence. inhibition, % at 5.96 µM;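 active = inhibition above the mean of all tested compounds plus 3 SD, set per screening campaign, cut at about 17% in these data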;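 also: 0% = plate median of test compound wells and 100% = 1 µM Z-Phe-Ala-diazomethylketone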
CHOP UPR activ: activators of apoptotic CHOP UPR arm, primary screen, cell-based, CHO-CHOP luciferase reporter, luminescence, uHTS. UPR activation; percent of tunicamycin response over DMSO baseline. activation, % at 10 µM. hit rate 0.34% among 330,000;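 active = at 10 µM dose, activation of 40% or more, normalized to positive control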;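 also: 100% = tunicamycin at 10 µg/mL and 0% = DMSO alone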
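System: CHO CHOP reporter cells. Amount: 500 cells per well. Buffer or medium: F12 medium, 10% FBS. Compound dosing: one dose, 10 µM in 0.5% DMSO. Incubation: 6 h compound exposure at 37 °C after overnight seeding. Technique: Steady-Glo luciferase luminescence. Benchmarks: tunicamycin and DMSO controls.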
XBP1 UPR activ: activators of adaptive XBP1 UPR arm, primary screen, cell-based, CHO-XBP1 luciferase reporter, luminescence, uHTS; AID 463104, 2010; activation, % at 20 µM; IRE1-XBP1 UPR activation; percent of tunicamycin response, DMSO as zero; hit rate 0.33% among 330,000;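 active = versus positive control, 20 µM dose yields 30% or more activation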;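 also: 100% = tunicamycin at 10 µg/mL and 0% = DMSO only wells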
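Assay system: IRE1-XBP1 luciferase reporter CHO line. Input: 1000 cells/well. Buffer or medium: F12 with 10% serum. Doses: 20 µM, 1% DMSO. Times: overnight seeding at 37 °C, 6 h compound treatment at 37 °C. Technique: Steady-Glo luciferase glow luminescence, 10 min after reagent addition.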
UCH37 DUB inh: inhibitors of human UCH37 deubiquitinase, primary screen, biochemical, Ub-AMC cleavage, fluorescence; Ubiquitin carboxyl-terminal hydrolase isozyme L5 (Homo sapiens), Q9Y5K5; purified proteasome/UCH37; inhibition, % (test concentration not listed); hit rate 0.33% among 330,000; AID 588478, 2011;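 active = mean inhibition over replicate wells above about 20%, limit read from the data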;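 also: 0% = compound-free wells with enzyme and 100% = wells lacking proteasome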
Target sequence (Q9Y5K5 whole entry, looked up): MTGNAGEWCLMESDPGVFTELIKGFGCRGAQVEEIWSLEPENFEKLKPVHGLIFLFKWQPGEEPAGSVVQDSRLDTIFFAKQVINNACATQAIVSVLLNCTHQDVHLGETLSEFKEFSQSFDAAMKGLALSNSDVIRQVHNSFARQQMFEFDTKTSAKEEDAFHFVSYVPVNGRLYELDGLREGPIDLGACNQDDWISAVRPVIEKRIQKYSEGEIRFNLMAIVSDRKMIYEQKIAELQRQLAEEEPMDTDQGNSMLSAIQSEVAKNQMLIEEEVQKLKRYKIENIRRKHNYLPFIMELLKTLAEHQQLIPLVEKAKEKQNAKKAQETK
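Material: human UCH37 enzyme supplied as purified proteasome complex. Measure: % inhibition of Ub-AMC cleavage fluorescence. Medium: pH 7.4 Tris-HCl (50 mM) with ovalbumin, ATP-MgCl2, DTT. Times: 30 min preincubation with enzyme, 25 min cleavage at room temperature. Detection: AMC fluorescence intensity at 355/460 nm.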
CHOP inh: inhibitors of CHOP promoter induction, primary screen, cell-based, unfolded protein response, luciferase reporter; CHO-K1 CHOP-promoter luciferase, tunicamycin-induced, 15-18 h; inhibition, % at 10 µM; hit rate 3.8% among 220,000; AID 2732, 2010;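 active = compounds that reduced the stress-induced luciferase reporter signal by more than about 70% of percent inhibition, limit read from the data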;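 also: 0% = tunicamycin plus vehicle and 100% = wells without tunicamycin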
CHOP confirm: retest of CHOP induction inhibitors, confirmation, cell-based. shares compounds with CHOP inh. CHO-CHOP promoter luciferase reporter, tunicamycin-induced, luminescence. inhibition, % at 10 µM. hit rate 45% among 2,100. AID 504437, 2011;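 active = mean of three repeat readings of reporter signal inhibition above a set limit, cut at about 70% in these data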;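 also: 0% = tunicamycin plus vehicle and 100% = wells lacking tunicamycin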
* = called active by the depositor; i = inactive; nt = no result given; ! = not active in a repeat.

SMILES	Fh CTSL1 inh	CHOP UPR activ	XBP1 UPR activ	UCH37 DUB inh	CHOP inh	CHOP confirm
O=C(CCl)Nc1ccc(N=Nc2ccccc2)cc1	nt	nt	nt	6.9	102.5*	9.1
COc1ccc(OC)c(N=c2ssnc2Cl)c1	-0.5	1.4	-0.2	3.9	106.8*	-6.3
Cn1cc([N+](=O)[O-])c(C(=O)NN=Cc2c[nH]c3ccccc23)n1	nt	nt	nt	7.8	nt	nt
COC(=O)CN1C(=S)N(Cc2ccccc2)C(=O)C1CC(=O)Nc1ccc(Br)cc1 (stereo unspecified)	3.7	0.0	-2.4	-1.4	102.1*	97.8*
COc1ccc(C=NNS(=O)(=O)c2ccc(Br)cc2)cc1COc1ccccc1[N+](=O)[O-]	nt	nt	nt	6.0	nt	nt
Cc1ccc([N+](=O)[O-])cc1-c1ccc(C=Nn2nnnc2N)o1	nt	nt	nt	4.3	nt	nt
C=CCn1c(COc2ccc(CC)cc2)nnc1SCC(O)=C(C#N)c1nc2ccccc2[nH]1	nt	nt	nt	-19.0	nt	nt
Cc1cc(C(=O)N/N=C/c2cc(Br)ccc2OC(=O)c2ccccc2Cl)n[nH]1	2.7	1.5	1.7	nt	99.2*	33.7
O=S(=O)(NC1CC1)c1ccc(S(=O)(=O)N2CCCC3(CCCCC3)C2)cc1	0.3	5.1	17.0	2.1	97.4*	98.4*
CN1CCc2c(sc(N=Cc3c[nH]c4ccccc34)c2C(N)=O)C1	nt	nt	nt	9.5	nt	nt
Cc1ccc(Nc2nc3c(c(=O)[nH]2)CCCC3)cc1	-2.2	1.5	-1.2	3.9	-4.1	nt
Cc1cc(C=NNC(=O)c2c(Br)cnn2C)c(C)n1-c1cccc(Br)c1	nt	nt	nt	0.5	nt	nt
CCOc1cccc(CNc2ccc(O)cc2)c1OCc1ccc(Cl)cc1	-1.2	1.4	-1.7	2.0	109.2*	48.4
CC1CCC(C(C)C)C(OCC(O)CN2CCN(Cc3ccccc3)CC2)C1 (stereo unspecified)	-0.4	-0.9	-2.0	2.9	99.4*	103.5*
COc1cccc2c1OCCC2=NNC(=O)COc1ccccc1C	nt	nt	nt	0.7	nt	nt
Cc1ccc2nc(-c3ccc(NC(=O)CSc4ccccc4)cc3)[nH]c2c1	0.4	1.6	2.5	-38.0	103.1*	-26.1
CCOC(=O)c1ccc(NC(=O)CCc2nc(-c3cccc(C)c3)no2)cc1	2.7	-0.6	2.5	1.9	98.4*	45.3
CC1(C)c2ssc(=S)c2-c2ccccc2N1C(=O)c1ccco1	-0.1	-0.8	1.3	3.3	98.5*	12.0
O=C(NN=C1CCCc2ccccc21)c1cccc([N+](=O)[O-])c1	nt	nt	nt	3.6	nt	nt
O=C(NCc1cccnc1)/C(=C\c1ccc(-c2cccc(Cl)c2)o1)S(=O)(=O)c1ccccc1	-1.6	nt	nt	-0.4	43.1	nt
COc1cnc(-c2ccccn2)nc1Oc1ccccc1	-1.3	-1.2	-0.1	2.1	-97.2	nt
NC(Cc1ccc([N+](=O)[O-])cc1)=NOC(=O)c1cccc(Br)c1	nt	nt	nt	1.2	nt	nt
Oc1ccccc1C=N[n+]1ccccc1	nt	nt	nt	8.1	nt	nt
CC1CCCCC1=NNC(=S)Nc1ccccc1 (stereo unspecified)	nt	nt	nt	0.2	nt	nt
O=C(CSc1ccc(Cl)cc1)Nc1cccc(-c2nc3ccccc3[nH]2)c1	-0.2	1.2	1.6	-78.5	98.6*	-54.8
SMILES	Fh CTSL1 inh	CHOP UPR activ	XBP1 UPR activ	UCH37 DUB inh	CHOP inh	CHOP confirm
Cc1nn(C)c(C)c1NC(=O)CSc1nc(C2CC2)nc2c1cnn2-c1ccccc1	-0.2	1.5	0.8	1.6	102.3*	30.2
C[N+]1(CCC(=O)c2ccccc2)CCCCC1	1.4	-0.4	-1.5	2.2	97.3*	10.2
CCCCn1c(-c2nonc2N)nc2ccccc21	1.3	1.7	-0.6	2.7	100.1*	41.5
CCCCC(CC)C(=O)Oc1ccc(O)c(C(C)(C)C)c1 (stereo unspecified)	3.5	-0.5	6.7	nt	104.0*	117.4*
COc1cc(/C=C2\CC/C(=C\c3cc(OC)c(O)c(OC)c3)C2=O)cc(OC)c1O	4.3	-3.9	-2.0	9.8	100.8*	100.8*
COc1ccccc1C(=O)NN=C(C)CC(=O)Nc1ccccn1	nt	nt	nt	0.5	nt	nt
Cc1nnc(C)n1N=Cc1ccc(C(=O)O)cc1	nt	nt	nt	1.4	nt	nt
COc1cccc(Nc2ncnc3c2cnn3-c2cccc(C)c2)c1	6.1	3.7	3.5	-8.7	104.8*	130.0*
CNC(CC(=O)c1ccc([N+](=O)[O-])cc1)C(Cl)(Cl)Cl (stereo unspecified)	-2.8	nt	nt	4.8	109.6*	-12.2
COc1ccc(Cl)cc1NC(=O)c1cc(-c2cc(C)ccc2O)n[nH]1	-4.2	-0.2	0.8	4.7	100.2*	-9.1
O=[N+]([O-])c1ccc(C=NNS(=O)(=O)c2ccc(F)cc2)o1	nt	nt	nt	3.1	nt	nt
O=C(CCCCCNC(=O)c1ccccc1)NN=Cc1ccccc1	nt	nt	nt	4.5	nt	nt
CCOc1ccc(C(=O)C(CN2CCOCC2)c2ccccc2)cc1 (stereo unspecified)	-0.9	nt	nt	6.7	-67.8	nt
COc1ccc(C2=C(CN(C)C)C(c3ccccc3)c3ccccc3O2)cc1 (stereo unspecified)	0.4	1.0	-0.9	0.0	104.0*!	43.3
Cc1cccc(OCC(=O)N/N=C\C=C\c2ccc3c(c2)OCO3)c1C	-0.5	-1.8	0.2	nt	97.8*	95.0*
CCOc1cccc2cc(-c3csc(NC(=O)CCC(=O)NCCCN4CCC(C)CC4)n3)c(=O)oc12	-1.2	5.0	2.8	-17.6	-8.0	nt
CC(=NNC(=O)c1cc(C(C)C)[nH]n1)c1cccs1	nt	nt	nt	8.0	nt	nt
Cc1nc(N2CCN(c3ccccc3)CC2)[nH]c(=O)c1Cc1cccc2ccccc12	-1.1	6.5	17.2	-1.1	97.2*	-3.5
CCN(CC)Cc1c(C(=O)NN=Cc2ccccn2)nnn1-c1nonc1N	nt	nt	nt	2.6	nt	nt
Cc1nn(-c2ccc(F)cc2)c2nc(N)c(C#N)c(-c3cccs3)c12	0.4	1.3	6.0	-28.8	99.7*	42.3
O=C(NCc1ccc2c(c1)OCO2)c1ccc(CS(=O)(=O)c2cccc(C(F)(F)F)c2)o1	-2.3	0.0	-0.3	-0.8	30.2	nt
Cc1ccc(C)c(Nc2c([N+](=O)[O-])ccc3nonc23)c1	0.9	0.9	12.8	2.5	nt	nt
Cc1ccc(CSc2nc3ccncc3n2CC(=O)Nc2cc(C)cc(C)c2)cc1	2.0	4.7	-0.7	6.5	96.2*	25.5
O=c1c(Cl)c(Cl)cnn1Cc1ccc(F)cc1	-2.8	8.7	-1.0	3.7	-99.5	nt
Cc1cc(C)n(-c2nc3ccccc3nc2N2CCC(C)CC2)n1	7.3	0.0	-0.3	-4.3	32.3	nt
